Reference: ChEMBL document CHEMBL1140227, “Histone deacetylase inhibitors through click chemistry” (J Med Chem, 2008)

Experiments:
Type in all cases: functional
MDA-MB-435 = experiment: Growth inhibition of human MDA-MB-435 cells at 10 uM relative to control; conditions: values are per cent of control
How it was run: (§1)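 Single-dose preliminary screen in the NCI human cancer cell line panel, run by the NIH. Percent inhibition of cell line growth was calculated by comparison with untreated samples.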

cells [1] = conditions: Homo sapiens, Cancer cell lines
cells [2] = conditions: Homo sapiens, Cancer cell lines; remark: listed apart in the source
T47D = experiment: Growth inhibition of human T47D cells at 10 uM relative to control; conditions: values are per cent of control
How it was run: (§2)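 Single-dose NCI human tumour cell line screen, run by the NIH. Percent inhibition of cell line growth was calculated by comparison with untreated samples.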

SK-OV-3 = experiment: Growth inhibition of human SKOV3 cells at 10 uM relative to control; conditions: values are per cent of control; how it was run: as §1
SF-539 = experiment: Growth inhibition of human SF539 cells at 10 uM relative to control; conditions: values are per cent of control; how it was run: as §1
SN12C = experiment: Growth inhibition of human SN12C cells at 10 uM relative to control; conditions: values are per cent of control; how it was run: as §1
OVCAR-8 = experiment: Growth inhibition of human OVCAR8 cells at 10 uM relative to control; conditions: values are per cent of control; how it was run: as §1
HOP-62 = experiment: Growth inhibition of human HOP62 cells at 10 uM relative to control; conditions: values are per cent of control; how it was run: as §1
NCI-H23 = experiment: Growth inhibition of human NCI-H23 cells at 10 uM relative to control; conditions: values are per cent of control; how it was run: as §1
SW-620 = experiment: Growth inhibition of human SW620 cells at 10 uM relative to control; conditions: values are per cent of control; how it was run: as §2
UACC-257 = experiment: Growth inhibition of human UACC257 cells at 10 uM relative to control; conditions: values are per cent of control; how it was run: as §2
UACC-62 = experiment: Growth inhibition of human UACC62 cells at 10 uM relative to control; conditions: values are per cent of control; how it was run: as §2
MDA-MB-231 = experiment: Growth inhibition of human MDA-MB-231 cells at 10 uM relative to control; conditions: values are per cent of control; how it was run: as §1
cells [3] = conditions: Homo sapiens, Cancer cell lines; remark: listed apart in the source
CCRF-CEM = experiment: Growth inhibition of human CCRF-CEM cells at 10 uM relative to control; conditions: values are per cent of control; how it was run: as §1
PC-3 = experiment: Growth inhibition of human PC3 cells at 10 uM relative to control; conditions: values are per cent of control; how it was run: as §1
SK-MEL-2 = experiment: Growth inhibition of human SK-MEL-2 cells at 10 uM relative to control; conditions: values are per cent of control; how it was run: as §1
cells [4] = conditions: Homo sapiens, Cancer cell lines; remark: listed apart in the source
HCT-116 = experiment: Growth inhibition of human HCT116 cells at 10 uM relative to control; conditions: values are per cent of control; how it was run: as §1
K562 = experiment: Growth inhibition of human K562 cells at 10 uM relative to control; conditions: values are per cent of control; how it was run: as §1
HT-29 = experiment: Growth inhibition of human HT-29 cells at 10 uM relative to control; conditions: values are per cent of control; how it was run: as §1
SNB-75 = experiment: Growth inhibition of human SNB75 cells at 10 uM relative to control; conditions: values are per cent of control; how it was run: as §2
[5] = Growth inhibition of human RPMI8266 cells at 10 uM relative to control; conditions: values are per cent of control; how it was run: as §1
OVCAR-3 = experiment: Growth inhibition of human OVCAR-3 cells at 10 uM relative to control; conditions: values are per cent of control; how it was run: as §1
LOX IMVI = experiment: Growth inhibition of human LOXIMVI cells at 10 uM relative to control; conditions: values are per cent of control; how it was run: as §1
HL-60(TB) = experiment: Growth inhibition of human HL-60(TB) cells at 10 uM relative to control; conditions: read-out: INH
How it was run: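 Single-dose cell line screen run by the NCI (NIH) in its human cancer cell line panel, which includes the leukemia line HL-60(TB). Percent growth inhibition was calculated by comparison with untreated samples.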

BT-549 = experiment: Growth inhibition of human BT549 cells at 10 uM relative to control; conditions: values are per cent of control; how it was run: as §1
NCI-H226 = experiment: Growth inhibition of human NCI-H226 cells at 10 uM relative to control; conditions: values are per cent of control; how it was run: as §1
A549 = experiment: Growth inhibition of human A549 cells at 10 uM relative to control; conditions: values are per cent of control; how it was run: as §1
Malme-3M = experiment: Growth inhibition of human MALME-3M cells at 10 uM relative to control; conditions: values are per cent of control; how it was run: as §1
SF-295 = experiment: Growth inhibition of human SF295 cells at 10 uM relative to control; conditions: values are per cent of control; how it was run: as §1

O=C(/C=C/c1cn(CCc2ccccc2)nn1)NO
growth, % of control at 10 µM (MDA-MB-435): 21.9% | inhibition at 10 µM (cells [1]): 48% | inhibition at 10 µM (cells [2]): 58% | growth, % of control at 10 µM (T47D): 32.8% | growth, % of control at 10 µM (SK-OV-3): 57% | growth, % of control at 10 µM (SF-539): 72.8% | growth, % of control at 10 µM (SN12C): 64.8% | growth, % of control at 10 µM (OVCAR-8): 26.5% | growth, % of control at 10 µM (HOP-62): 13.3% | growth, % of control at 10 µM (NCI-H23): 68.4% | growth, % of control at 10 µM (SW-620): 31.1% | growth, % of control at 10 µM (UACC-257): 19.5% | growth, % of control at 10 µM (UACC-62): 18.1% | growth, % of control at 10 µM (MDA-MB-231): 60.3% | growth percent at 10 µM (cells [3]): 40% | growth, % of control at 10 µM (CCRF-CEM): 7.44% | growth, % of control at 10 µM (PC-3): 37.2% | growth, % of control at 10 µM (SK-MEL-2): 45.8% | inhibition at 10 µM (cells [4]): 45% | growth, % of control at 10 µM (HCT-116): 5.49% | growth, % of control at 10 µM (K562): 30.5% | growth, % of control at 10 µM (HT-29): 56.9% | growth, % of control at 10 µM (SNB-75): 35.1% | growth, % of control at 10 µM [5]: 1.76% | growth, % of control at 10 µM (OVCAR-3): 61.3% | growth, % of control at 10 µM (LOX IMVI): 44.9% | growth, % of control at 10 µM (HL-60(TB)): -10.7% | growth, % of control at 10 µM (BT-549): 78% | growth, % of control at 10 µM (NCI-H226): 76.5% | growth, % of control at 10 µM (A549): 54.2% | growth, % of control at 10 µM (Malme-3M): 15.9% | growth, % of control at 10 µM (SF-295): 51.8%
